# Source: ChEMBL document CHEMBL1921775, “Phenolic glycosides from sugar maple (Acer saccharum) bark” (J Nat Prod, 2011)
# Columns and labels:
# [1] = system: HCT-116; test: Cytotoxicity against human HCT116 cells after 72 hrs by MTS assay; type: functional, cell-based; conditions: HCT-116, 72 h
# Method in brief: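 HCT-116 carcinoma cells in McCoy's 5A with 10% FBS, 1% nonessential amino acids, 2% HEPES and antibiotics, passages 26–35, 37 °C, 5% CO2. Samples were DMSO-solubilized by sonication and diluted in medium, final DMSO ≤0.5%. Cells were exposed for 72 h to six-point 4-fold dilutions. MTS plus phenazine methosulfate ran 3 h, with absorbance at 490 nm versus control wells. IC50 given as mean ± SD, three experiments.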
# [2] = system: Caco-2; test: Cytotoxicity against human Caco2 cells after 72 hrs by MTS assay; type: functional, cell-based; conditions: Caco-2, 72 h
# Method in brief: (§1)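 Colon cells (Caco-2 adenocarcinoma, nontumorigenic CCD-18Co) in EMEM with 10% FBS, 1% nonessential amino acids, 1% L-glutamine and antibiotics, passages 26–35, 37 °C, 5% CO2. Samples were dissolved in DMSO by sonication and diluted in medium, with final DMSO ≤0.5%. Six-point 4-fold dilution series ran for 72 h. MTS/PMS was read at OD490 after 3 h. IC50 reported as mean ± SD of three experiments.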
# [3] = Cytotoxicity against human CCD-18Co cells after 72 hrs by MTS assay; type: cell-based; method in brief: as §1
SMILES,IC50 [1] [µg/mL],IC50 [2] [µg/mL],IC50 [3] [µg/mL]
COc1cc([C@@H]2c3cc4c(cc3[C@@H](O[C@@H]3O[C@@H]5CO[C@@H](C)O[C@H]5[C@H](O)[C@H]3O)[C@H]3COC(=O)[C@H]23)OCO4)cc(OC)c1O [ETOPOSIDE],9.9,9.4,43.6
COc1cc(O[C@@H]2O[C@H](CO[C@@H]3OC[C@](O)(CO)[C@H]3O)[C@@H](O)[C@H](O)[C@H]2O)cc(OC)c1OC,< 5,< 5,< 5
COc1cc(O[C@@H]2O[C@H](CO)[C@@H](O)[C@H](O)[C@H]2O)cc(OC)c1OC,< 5,< 5,< 5
COc1cc(CO)cc(OC)c1O[C@@H]1O[C@H](CO)[C@@H](O)[C@H](O)[C@H]1O,< 5,< 5,< 5
COc1cc2ccc(=O)oc2cc1O[C@@H]1O[C@H](CO)[C@@H](O)[C@H](O)[C@H]1O [SCOPOLIN],< 5,< 5,< 5
COc1cc([C@H]2OC[C@H]3[C@@H]2CO[C@@H]3c2cc(OC)c(O[C@@H]3O[C@H](CO)[C@@H](O)[C@H](O)[C@H]3O)c(OC)c2)cc(OC)c1O,< 5,< 5,< 5
COc1cc(C(=O)OC[C@H]2O[C@@H](Oc3ccc(CO)cc3OC)[C@H](O)[C@@H](O)[C@@H]2O)ccc1O [SACCHARUMOSIDE B],< 5,< 5,< 5
COC(=O)c1cc(O[C@@H]2O[C@H](CO)[C@@H](O)[C@H](O)[C@H]2O[C@@H]2OC[C@](O)(CO)[C@H]2O)ccc1O [SACCHARUMOSIDE D],< 5,< 5,< 5
COc1cc([C@@H]2Oc3c(OC)cc(CCCO)cc3[C@H]2CO)ccc1O[C@@H]1O[C@@H](C)[C@H](O)[C@@H](O)[C@H]1O,< 5,< 5,< 5
COc1cc(CO)ccc1O[C@@H]1O[C@H](CO[C@@H]2OC[C@](O)(CO)[C@H]2O)[C@@H](O)[C@H](O)[C@H]1O,< 5,< 5,< 5
COC(=O)c1cc(O[C@@H]2O[C@H](CO[C@@H]3OC[C@](O)(CO)[C@H]3O)[C@@H](O)[C@H](O)[C@H]2O)ccc1O [SACCHARUMOSIDE C],< 5,< 5,< 5
COc1cc(CO)ccc1O[C@@H]1O[C@H](CO)[C@@H](O)[C@H](O)[C@H]1O [VANILLOLOSIDE],< 5,< 5,< 5
COc1cc(C(=O)OC[C@H]2O[C@@H](Oc3ccc([C@@H]4Oc5c(OC)cc(CCCO)cc5[C@H]4CO)cc3OC)[C@H](O)[C@@H](O)[C@@H]2O)ccc1O [SACCHARUMOSIDE A],< 5,< 5,< 5
